Experiments:
Assay type in all cases: ADME, organism-based
[1] = Clearance in healthy human with lean body mass of 53 kg at 4 g, iv; details: in vivo
Procedure, shortened: (§1)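 4 g piperacillin as a single 5-min IV infusion. Serial plasma sampled to 24 h and assayed by reversed-phase HPLC-UV (220 nm, mezlocillin internal standard, LOQ 0.200 mg/liter). Population PK model fitted in NONMEM with body size described by lean body mass and a CF-specific scale factor. Combined additive plus proportional residual error.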

[2] = Volume of distribution at steady state in cystic fibrosis patient at 4 g, iv; details: human, in vivo, read-out: Vdss
Procedure, shortened: (§2)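 Single 5-min IV infusion of 4 g piperacillin. Forearm-vein blood drawn from the arm opposite the infusion line pre-dose, at end of infusion, and 5 min to 24 h afterwards. Plasma iced, frozen at –70°C, acetonitrile-deproteinized with mezlocillin internal standard. Reversed-phase HPLC, UV 220 nm, linear 0.200–150 mg/liter. Unscaled parameters by noncompartmental analysis.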

[3] = Mean residence time in cystic fibrosis patient at 4 g, iv; details: human, in vivo; procedure, shortened: as §2
[4] = Peak drug level in healthy human at 4 g, iv; details: in vivo, read-out: Drug uptake; procedure, shortened: as §2
[5] = Volume of distribution at steady state in cystic fibrosis patient with lean body mass of 53 kg at 4 g, iv; details: human, in vivo, read-out: Vdss; procedure, shortened: as §1
[6] = test system: Homo sapiens; test: Peripheral volume of distribution in cystic fibrosis patient with lean body mass of 53 kg at 4 g, iv; details: in vivo; procedure, shortened: as §1
[7] = Clearance in cystic fibrosis patient with lean body mass of 53 kg at 4 g, iv; details: human, in vivo; procedure, shortened: as §1
[8] = Terminal half life in healthy human at 4 g, iv; details: in vivo; procedure, shortened: as §2
[9] = Mean residence time in healthy human at 4 g, iv; details: in vivo; procedure, shortened: as §2
[10] = Peak drug level in cystic fibrosis patient at 4 g, iv; details: human, in vivo, read-out: Drug uptake; procedure, shortened: as §2
[11] = Terminal half life in cystic fibrosis patient at 4 g, iv; details: human, in vivo; procedure, shortened: as §2
[12] = Total clearance in healthy human at 4 g, iv; details: in vivo; procedure, shortened: as §2
[13] = Volume of distribution at steady state in healthy human with lean body mass of 53 kg at 4 g, iv; details: in vivo, read-out: Vdss; procedure, shortened: as §1
[14] = Total clearance in cystic fibrosis patient at 4 g, iv; details: human, in vivo; procedure, shortened: as §2
[15] = Volume of distribution at steady state in healthy human at 4 g, iv; details: in vivo, read-out: Vdss; procedure, shortened: as §2

clearance [1]: 188 mL/min | Vd [2]: 8.13 L | MRT [3]: 51 min | Cmax [4]: 446 µg/mL | Vd [5]: 9.61 L | Vp/F [6]: 3.12 L | clearance [7]: 188 mL/min | half-life [8]: 63 min | MRT [9]: 61.2 min | Cmax [10]: 767 µg/mL | half-life [11]: 41.4 min | clearance [12]: 195 mL/min | Vd [13]: 10.4 L | clearance [14]: 146 mL/min | Vd [15]: 11.8 L
SMILES: CCN1CCN(C(=O)N[C@@H](C(=O)N[C@@H]2C(=O)N3[C@@H]2SC(C)(C)[C@@H]3C(=O)O)c2ccccc2)C(=O)C1=O [PIPERACILLIN]

Reference: ChEMBL document CHEMBL1157367, “Systematic comparison of the population pharmacokinetics and pharmacodynamics of piperacillin in cystic fibrosis patients and healthy volunteers” (Antimicrob Agents Chemother, 2007)
